In ChEMBL document CHEMBL3421621, “SAR Studies of Diphenyl Cationic Trypanocides: Superior Activity of Phosphonium over Ammonium Salts” (ACS Med Chem Lett, 2015):

Legend:
[1] = system: Trypanosoma brucei brucei; assay: Antitrypanosomal activity against wild type Trypanosoma brucei brucei s427 trypomastigotes assessed as cell viability after 48 hrs by alamar blue assay; format: functional, organism-based; details: s427, 48 h
In short: (§1)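 Alamar blue viability assay run in parallel on T. b. brucei s427 wild type trypomastigotes, the TbAT1-KO strain (no functional P2 transporter) and the B48 strain (derived from TbAT1-KO, nonfunctional HAPT). EC50 values are the mean of three experiments ± SEM. Resistance factor is the EC50 against each resistant strain relative to wild type.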

[2] = system: Trypanosoma brucei brucei; assay: Antitrypanosomal activity against Trypanosoma brucei brucei B48 with nonfunctional high affinity pentamidine transporter assessed as cell viability after 48 hrs by alamar blue assay; format: functional, organism-based; details: B48, 48 h; in short: as §1
[3] = Cytotoxicity against HEK293 cells after 16 hrs by alamar blue assay; format: cell-based; details: human
[4] = Selectivity index, ratio of CC50 for HEK293 cells to EC50 for wild type Trypanosoma brucei brucei s427 trypomastigotes; format: toxicity, cell-based; details: human; read-out: Ratio CC50/EC50
In short: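 Selectivity index = CC50 for HEK cells divided by EC50 against T. b. brucei s427 wild type.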

[5] = system: Trypanosoma brucei brucei; assay: Antitrypanosomal activity against AT1 knock out Trypanosoma brucei brucei assessed as cell viability after 48 hrs by alamar blue assay; format: functional, organism-based; in short: as §1
[6] = system: Trypanosoma brucei brucei; assay: Resistance factor, ratio of EC50 for Trypanosoma brucei brucei B48 to EC50 for wild type Trypanosoma brucei brucei s427 trypomastigotes; format: functional
In short: (§2)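 AlamarBlue-based viability assay run in parallel on wild-type T. b. brucei s427 trypomastigotes and two resistant strains. TbAT1-KO lacks a functional P2 transporter and is diminazene-resistant. B48 is derived from TbAT1-KO and also lacks a functional high-affinity pentamidine transporter (HAPT). EC50 values are means of three experiments ± SEM. Each resistant-strain EC50 is divided by the wild-type EC50.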

[7] = system: Trypanosoma brucei brucei; assay: Resistance factor, ratio of EC50 for AT1 knock out Trypanosoma brucei brucei to EC50 for wild type Trypanosoma brucei brucei s427 trypomastigotes; format: functional; in short: as §2

Row | SMILES | EC50 [1] [µM] | EC50 [2] [µM] | CC50 at 16 h [3] [µM] | selectivity ratio [4] | EC50 [5] [µM] | Ratio EC50 [6] | Ratio EC50 [7]
1 | CCCCCC[N+](CCCCCC)(CCCCCC)Cc1ccc(C(=O)c2ccccc2)cc1.[Br-] | 0.023 | 0.014 | 15.4 | 668 | 0.018 | 0.6 | 0.8
2 | Cl.O=C(c1ccccc1)c1ccc(CN(Cc2ccccc2)Cc2ccccc2)cc1 | 11 | 8.3 | > 300 | > 27 | 10 | 0.7 | 0.9
3 | O=C(c1ccccc1)c1ccc(C[n+]2ccccc2)cc1 | > 100 | > 100 |  |  | > 100 |  | 
4 | CC[N+](CC)(CC)Cc1ccc(C(=O)c2ccc(C[N+](CC)(CC)CC)cc2)cc1 | > 100 | > 100 |  |  | > 100 |  | 
5 | [Br-].[Br-].c1cc[n+](Cc2ccc(Oc3ccc(C[n+]4ccccc4)cc3)cc2)cc1 | 85 | 72 |  |  | > 100 | 0.8 | 
6 | CCCCCC[N+](CCCCCC)(CCCCCC)Cc1ccc(Oc2ccc(C[N+](CCCCCC)(CCCCCC)CCCCCC)cc2)cc1.[Br-].[Br-] | 0.102 | 0.065 | 21.8 | 213 | 0.08 | 0.6 | 0.8
7 | O=C(c1ccc(C[n+]2cccc3ccccc32)cc1)c1ccc(C[n+]2cccc3ccccc32)cc1.[Br-].[Br-] | 45.4 | 30.9 | > 300 | > 6 | 35.2 | 0.7 | 0.8
8 | CCCC[N+](CCCC)(CCCC)Cc1ccc(C(=O)c2ccc(C[N+](CCCC)(CCCC)CCCC)cc2)cc1.[Br-].[Br-] | 11.5 | 14.1 | > 300 | > 26 | 16.7 | 1.2 | 1.4
9 | N=C(N)c1ccc(OCCCCCOc2ccc(C(=N)N)cc2)cc1 [PENTAMIDINE] | 0.01 | 0.329 |  |  | 0.006 | 32.9 | 0.6
10 | N=C(N)c1ccc(/N=N/Nc2ccc(C(=N)N)cc2)cc1 [DIMINAZENE] | 0.323 |  |  |  | 0.738 | 3.1 | 2.3
11 | CCCC[N+](CCCC)(CCCC)Cc1ccc(C(=O)c2ccccc2)cc1.[Br-] | 4.6 | 4.5 | > 300 | > 65 | 4.1 | 1 | 0.9
12 | [Br-].[Br-].c1ccc2c(c1)ccc[n+]2Cc1ccc(Oc2ccc(C[n+]3cccc4ccccc43)cc2)cc1 | 11 | 9.7 | > 300 | > 27 | 10.2 | 0.9 | 0.9
13 | O=C(c1ccc(C[n+]2ccccc2)cc1)c1ccc(C[n+]2ccccc2)cc1 | > 100 | > 100 |  |  | > 100 |  | 
14 | O=C(c1ccccc1)c1ccc(C[n+]2cccc3ccccc32)cc1 | > 100 | 81.5 |  |  | 68.5 |  | 
15 | CCCC[N+](CCCC)(CCCC)Cc1ccc(Oc2ccc(C[N+](CCCC)(CCCC)CCCC)cc2)cc1.[Br-].[Br-] | 2.8 | 3 | > 300 | > 100 | 3.98 | 1.1 | 1.4
16 | CC[N+](CC)(CC)Cc1ccc(Oc2ccc(C[N+](CC)(CC)CC)cc2)cc1 | > 100 | > 100 |  |  | > 100 |  | 
